# Assay outcomes as filed in PubChem BioAssay.
# Measles CPE = protection of cells from measles virus; Measles virus-infected cells, CPE protection, absorbance; 1.5% of 140,000 active; protection (pct of control), % at 4 µM; in the data active means protection mostly above about 24%, no sharp cut-off; inactive means mostly below about 26%
# Phagocyt inh = inhibitors of macrophage phagocytosis; 0.07% of 110,000 active; J774A.1 macrophage IgG-bead phagocytosis, imaging; inhibition, % at 5 µM;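 active means inhibition above the mean of the plate negative controls plus 5 SD, cut at about 13% in these data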;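 further: phagocytic index as fraction of beads internalized from green versus red external bead signal; plate controls were DMSO negative control for no effect and cytochalasin-D positive control for full effect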
# Yeast growth inh = chemicals that inhibit yeast BB579 growth in restrictive medium (lifespan-shortening candidates) | S. cerevisiae BB579 growth, OD615, 48 h | inhibition, % at 10 µM | 0.51% of 140,000 active | AID 804;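 active means inhibition above a set limit, 3 SD over the mean compound inhibition, cut at about 44% in these data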
#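 controls = amphotericin B 10 µg/mL, positive | assay system = DeaD yeast strain BB579 | schedule = 48 h compound exposure at 30 °C after 4 h preincubation | detection = OD615 turbidity measurement | medium = restrictive CSMM-D medium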
# RAM inhibit = inhibitors of the yeast RAM network; S. cerevisiae dse1pr::URA3 reporter, 5-FOA growth OD615, 2 d; analog-sensitive cbk1-as2 kinase mutant strain; inhibition, % at 50 µM; 1.8% of 190,000 active; AID 868;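 active means inhibition above a set limit, 3 SD over mean compound inhibition, cut at about 8.4% in these data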;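 further: 0% = DMSO-only wells with no growth and 100% = 10 µM 1-NA-PP1 full growth; inhibition rescues growth on 5-FOA so higher OD means more RAM inhibition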
# Yeast life ext = yeast lifespan extension. S. cerevisiae growth with nicotinamide, OD615; deaD strain in restrictive glucose medium. inhibition of the nicotinamide effect, % at 10 µM. 0.68% of 130,000 active. AID 775;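 active means inhibition above a set limit, placed 3 SD over the median of all compounds, cut at about 26% in these data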;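 further: 0% = nicotinamide-treated wells and 100% = cells grown without nicotinamide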
#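 assay system = DeaD-strain S. cerevisiae | measured by = absorbance at 615 nm | probe or stimulus = nicotinamide 1.5 mM | buffer or medium = CSMM-D glucose medium, restrictive | times = 48 h at 30 °C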
# Starred values were filed as active, the others as inactive; . = not tested or not shown. An excerpt weighted towards active compounds, which were near 3.6% of everything screened.
SMILES,Measles CPE,Phagocyt inh,Yeast growth inh,RAM inhibit,Yeast life ext
CCCCCCCCCCCCCCCC[n+]1cccc(C(=O)N(CC)CC)c1,7.6,-0.1,100.8*,-1.8,-13.7
C=CCNC1=C(Cl)C(=O)N(c2ccccc2Cl)C1=O,3.5,0.7,-81.9,8.9*,4.9
COc1cc(/C=N/N2CCOCC2)ccc1OCc1ccccc1,.,.,.,0.8,.
Nc1ccc(C(=O)O)cc1[N+](=O)[O-],.,.,.,1.5,.
Cc1ccc(C23CC4CC(CC(C(=O)OCC(=O)NC5CCS(=O)(=O)C5)(C4)C2)C3)cc1 (stereo not given),5.8,-13.6,-34.0,1.5,15.3
COc1cccc(N(C(=O)Cn2nnc(-c3ccc(C)o3)n2)C(C(=O)NC(C)(C)C)c2cccs2)c1 (stereo not given),6.4,.,-37.4,4.1,.
O=C(COC(=O)Cc1c(Cl)cccc1Cl)Nc1ccccc1-c1ccccc1,11.0,0.9,-61.2,10.4*,2.5
Cc1cc(C=C(C#N)C#N)c(C)n1-c1ccccc1,51.3*,-0.4,-29.9,1.0,-26.8
O=C(O)C1CCN(c2ccccc2[N+](=O)[O-])CC1,.,.,.,1.3,.
CN(C)c1ccc(S(=O)(=O)c2ccc(Cl)cc2)cc1,5.5,0.6,-11.8,3.0,70.9*
Cc1ccc(-c2csc(C3=C(O)CN(NC(=O)c4ccc([N+](=O)[O-])cc4)C3=N)n2)cc1,.,.,.,8.6*,.
O=C(CN(CCc1ccccc1)S(=O)(=O)c1ccc(Cl)cc1)N/N=C/c1ccccc1C(=O)O,.,.,.,2.8,.
O=[N+]([O-])c1ccc(Oc2ccc(S(=O)(=O)Nc3ccccc3)cc2)cc1,28.4,-6.8,-27.6,9.8*,-1.0
Cc1ccc(/C=C/C(=O)Nc2nnc(C)s2)o1,20.1*,.,-5.2,0.0,-6.0
O=C(c1ccc2snnc2c1)N1CCN(c2ccccc2)CC1,2.6,0.2,-35.5,0.1,-0.5
Oc1ccc(Cl)cc1-c1cc(C(F)(F)C(F)F)nc(-c2ccccc2)n1,2.0,2.2,-53.0,7.8,-0.6
CCCC(=Nc1ccc(N)cc1)C1=C(O)C(C(=O)OC)C(C)(C)CC1=O (stereo not given),1.4,-1.6,-4.2,1.0,44.0*
Cc1c(C(=O)C(=O)N2CC=C(c3ccccc3)CC2)c2ccccc2n1C,9.2,21.8,1.6,2.2,0.1
N#CC1=C(N)N=C(SCc2cccc3ccccc23)C(C(N)=O)C12CCCCC2 (stereo not given),5.2,0.2,-9.0,1.9,-15.7
O=C(O)CC/C(=C\c1cc([N+](=O)[O-])ccc1Cl)c1nc2ccccc2s1,13.2,1.1,42.1,3.7,0.9
COc1ccc(-c2cc(C(F)(F)F)nc(S(C)(=O)=O)n2)cc1,2.9,-1.6,-34.6,-0.9,85.1*
O=C(NCc1ccc2c(c1)OCO2)c1ccc(CSCc2cccc(Cl)c2)o1,2.7,-6.4,-36.6,8.8*,-2.5
O=C(C1CCN(S(=O)(=O)c2ccccc2[N+](=O)[O-])CC1)N1CCOCC1,.,.,.,1.0,.
Cc1ccc(-c2csc(NC(=O)CSc3nc4ccccc4c(=O)n3CCCN(C)C)n2)cc1,.,.,.,-0.8,.
COc1ccccc1OCc1ccc(C(=O)NN)cc1,11.2,-0.1,-7.5,-0.5,-17.4
SMILES,Measles CPE,Phagocyt inh,Yeast growth inh,RAM inhibit,Yeast life ext
Nc1nc(CSCCO)nc(Nc2ccccc2)n1,32.5*,-2.2,-28.4,0.9,0.3
COC(=O)N/N=C/c1ccc(OS(=O)(=O)c2ccc(C)cc2)c(OC)c1,.,.,.,-0.6,.
C=CCC1(O)C(=O)N2C(=C1C(=O)OCC)c1ccc3ccccc3c1CC2(C)C (stereo not given),60.9*,.,-11.8,-0.7,2.4
COc1ccc(NC(=O)CCN2CCCC(C)C2)cc1 (stereo not given),41.4*,.,-43.3,-0.1,5.3
CCCCNc1oc(-c2cccs2)nc1S(=O)(=O)c1ccccc1,17.9,-1.3,-26.2,9.5*,12.2
CCCCC(CCC(=O)Nc1cc([N+](=O)[O-])ccc1O)C(=O)O (stereo not given),.,.,.,0.5,.
CCOC(=O)N1C(=O)C2(CCCCC2)N(c2ccccc2Cl)C1=S,9.6,2.4,0.2,5.2,37.3*
CCCNc1cc(C)oc(=O)c1C(=O)CC,.,.,.,2.8,.
CC1(C)CC(=O)C(C(C2=C(O)CC(C)(C)CC2=O)c2cccs2)C(=O)C1 (stereo not given),11.6,0.4,-34.0,-2.2,32.3
O=C1CN(C(=O)COC(=O)CCSc2ccccc2Cl)c2ccccc2N1,26.8*,0.0,-53.3,-0.1,-14.9
CCSc1nc(-c2ccc(OC)cc2)ccc1C#N,16.1,-0.6,-51.5,8.7*,-14.8
COc1cc(/C=N/NC(=O)c2ccncc2)ccc1OCc1cnc(Cl)s1,.,.,.,2.4,.
O=C(C[n+]1ccccc1)N1c2ccccc2Sc2ccccc21,.,.,.,4.9,.
COc1ccc(-c2nc3c(n2O)CCCC3=O)cc1OC,88.9*,-0.4,-14.3,0.4,-13.6
CN(C)S(=O)(=O)c1ccc(NC(=O)CCNC(=O)c2ccc([N+](=O)[O-])cc2)cc1,.,.,.,2.2,.
CCOc1ccc(C(=O)CC(=O)C(=O)NCCc2ccc(OC)c(OC)c2)cc1,37.9*,-8.4,16.3,1.4,13.6
O=C(NN1C(=O)/C(=C/C=C/c2ccccc2)SC1=S)c1ccncc1,.,.,.,9.3*,.
CCCCCn1c(CN2CCN(C)CC2)nc2c1c(=O)n(C)c(=O)n2C,2.4,0.1,15.9,1.5,-6.7
Cc1ccc(Nc2nc3ccccc3nc2-n2nc(C)cc2C)cc1,10.3,-0.3,-53.7,8.7*,-5.2
CCOc1ccc(CCNC(=O)CCS(=O)(=O)c2ccc(OC)cc2)cc1OCC,.,.,.,0.4,.
Cc1noc(C)c1COc1ccc(C(=O)OCc2nnc(-c3ccc(Cl)cc3)o2)cc1,5.4,0.1,-71.2,10.0*,-5.6
O=C(COC(=O)[C@H](Cc1ccccc1)NS(=O)(=O)c1ccccc1F)NC1CCCCC1,38.9,0.1,-13.7,1.5,-12.3
CCOC(=O)CCS(=O)(=O)c1nc(-c2ccccc2)cc(C(F)(F)F)n1,6.8,1.9,-32.0,-1.2,67.2*
COc1cc(/C=C/C(=O)NC(C)(C)C)ccc1OCc1ccccc1,27.5*,-2.2,-5.3,1.2,3.4
COc1ccc(CCNC(=O)CO/N=C/c2cc3c(cc2Br)OCO3)cc1OC,.,.,.,1.8,.
SMILES,Measles CPE,Phagocyt inh,Yeast growth inh,RAM inhibit,Yeast life ext
CCOC(=O)c1oc2ccccc2c1CSc1nnnn1-c1ccc(OC)cc1,2.8,-1.1,-65.0,7.4,2.4
CCOC(=O)Cn1c(=O)c2c(nc3n2CCN3Cc2ccccc2)n(C)c1=O,20.9,0.3,-31.7,1.2,28.6*
C/C(=N\OC(=O)c1ccc(F)cc1)c1sc(-c2ccccc2)nc1C,7.2,-0.3,-21.0,6.5,-5.2
Brc1ccc(CSc2ccc3nnc(-c4ccccn4)n3n2)cc1,.,.,.,9.9*,.
Cc1ccc(NC(=O)c2snc3ccc(Cl)cc23)cc1C,12.2,-6.3,-10.6,3.5,-3.6
Cc1cc(C)cc(OCC(=O)Nc2cccc(C(=O)O)c2)c1,89.4*,-0.7,-2.5,0.5,1.8
COc1ccc(S(=O)(=O)N2CCC(C(=O)NCC(c3cccs3)N(C)C)CC2)cc1 (stereo not given),51.7*,0.8,-49.6,1.6,-6.4
Cc1ccc2[nH]c(CN3CCC(CO)(CC4CCCCO4)CC3)c(C)c2c1 (stereo not given),.,.,.,3.4,.
COc1ccc(OC)c(CC(NC(C)=O)C(=O)NC2CCN(c3cc(C)nc4ncnn34)CC2)c1 (stereo not given),.,.,.,0.7,.
